Reference: ChEMBL document CHEMBL3813671, “Unexpected Discovery of Dichloroacetate Derived Adenosine Triphosphate Competitors Targeting Pyruvate Dehydrogenase Kinase To Inhibit Cancer Proliferation” (J Med Chem, 2016)
Activity calls are given as the source filed them. No cut-off for these calls is given here.

How the values were obtained:
MCF7 [1] = assay: Reversal of hyperpolarized mitochondrial membrane potential in human MCF7 cells assessed as J-monomer/J-aggregate ratio at 20 uM after 12 hrs by JC1 staining-based flow cytometric analysis; assay type: functional
Summary of the method: (§1)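 MCF-7 cells treated 12 h (5, 10 or 20 µM), then stained with JC-1. Depolarization read as the ratio of green J-monomer to red J-aggregate fluorescence.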

[2] = biological target: T1, [Pyruvate dehydrogenase (acetyl-transferring)] kinase isozyme 1, mitochondrial (Homo sapiens, UniProt Q15118); assay: Inhibition of recombinant N-terminal 6xHis-SUMO-tagged human PDK1 (29 to 436 residues) expressed in Escherichia coli BL-21 assessed as phosphorylation of RYHGHSMSDP at 50 uM after 30 mins by Kinase-Glo luminescent assay
T1 sequence (Q15118 whole entry, the tested form may be a part): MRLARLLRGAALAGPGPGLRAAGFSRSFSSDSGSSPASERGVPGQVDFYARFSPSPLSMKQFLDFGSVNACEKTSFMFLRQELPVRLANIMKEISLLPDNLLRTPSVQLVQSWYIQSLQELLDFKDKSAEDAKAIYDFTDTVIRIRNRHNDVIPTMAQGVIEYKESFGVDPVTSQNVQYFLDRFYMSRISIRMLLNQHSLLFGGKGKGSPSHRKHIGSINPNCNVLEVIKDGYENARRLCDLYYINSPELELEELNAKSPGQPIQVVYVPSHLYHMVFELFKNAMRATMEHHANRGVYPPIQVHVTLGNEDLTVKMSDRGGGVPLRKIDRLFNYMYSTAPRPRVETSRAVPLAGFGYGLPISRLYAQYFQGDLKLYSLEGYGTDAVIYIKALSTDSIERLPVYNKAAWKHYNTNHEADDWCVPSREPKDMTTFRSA

MCF7 [3] = assay: Cytotoxicity against human MCF7 cells assessed as growth inhibition at 20 uM after 72 hrs by IncuCyte Zoom live cells imaging method; assay type: functional, cell-based
A549 [4] = assay: Cytotoxicity against human A549 cells assessed as growth inhibition after 72 hrs by MTT assay; assay type: functional, cell-based; conditions: A549, 72 h
MCF7 [5] = assay: Reversal of hyperpolarized mitochondrial membrane potential in human MCF7 cells after 12 hrs by JC1 staining-based flow cytometric analysis; assay type: functional, cell-based
[6] = Cytotoxicity against human MCF10A cells assessed as growth inhibition at 10 uM after 72 hrs by MTT assay relative to control; assay type: cell-based, MCF-10A; conditions: read-out: GI
MCF7 [7] = assay: Reversal of hyperpolarized mitochondrial membrane potential in human MCF7 cells assessed as cells with vital and intact mitochondrial membranes at 20 uM after 12 hrs by JC1 staining-based flow cytometric analysis; assay type: functional; summary of the method: as §1
MCF7 [8] = assay: Induction of apoptosis in human MCF7 assessed as viable cells at 20 uM after 15 hrs by FITC-annexin V/propidium iodide staining-based flow cytometric analysis (reference value: 93.8%); assay type: functional; conditions: MCF7, 15 h, read-out: Activity
MCF7 [9] = assay: Induction of apoptosis in human MCF7 assessed as early apoptotic cells at 20 uM after 10 hrs by FITC-annexin V/propidium iodide staining-based flow cytometric analysis (reference value: 2.38%); assay type: functional
MCF7 [10] = assay: Reversal of hyperpolarized mitochondrial membrane potential in human MCF7 cells assessed as cells with vital and intact mitochondrial membranes at 5 uM after 12 hrs by JC1 staining-based flow cytometric analysis; assay type: functional; summary of the method: as §1
[11] = biological target: T1, [Pyruvate dehydrogenase (acetyl-transferring)] kinase isozyme 1, mitochondrial; assay: Inhibition of PDK1 in human MCF7 cells assessed as increase in ratio of oxygen consumption rate to extracellular acidification rate at 20 uM after 12 hrs; assay type: cell-based
Summary of the method: (§2)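 MCF-7 cells at 2.7×10⁴ cells/well in XF24 plates, attached, then grown 24 h at 37 °C in 5% CO2. Treated 12 h at 5, 10 or 20 µM, rinsed into glycolysis stress-test medium and held 1 h at 37 °C without CO2. OCR, ECAR and PPR then measured on a Seahorse XFe24 analyser. Significance P < 0.05 versus untreated control.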

MCF7 [12] = assay: Induction of apoptosis in human MCF7 assessed as early apoptotic cells at 20 uM after 15 hrs by FITC-annexin V/propidium iodide staining-based flow cytometric analysis (reference value: 2.38%); assay type: functional
MCF7 [13] = assay: Induction of apoptosis in human MCF7 assessed as necrotic cells at 20 uM after 5 hrs by FITC-annexin V/propidium iodide staining-based flow cytometric analysis (reference value: 1.86%); assay type: functional
MCF7 [14] = assay: Induction of apoptosis in human MCF7 assessed as viable cells at 20 uM after 5 hrs by FITC-annexin V/propidium iodide staining-based flow cytometric analysis (reference value: 93.8%); assay type: functional; conditions: MCF7, 5 h, read-out: Activity
MCF7 [15] = assay: Reversal of hyperpolarized mitochondrial membrane potential in human MCF7 cells assessed as cells with vital and intact mitochondrial membranes at 10 uM after 12 hrs by JC1 staining-based flow cytometric analysis; assay type: functional; summary of the method: as §1
Sus scrofa [16] = species on record: Sus scrofa; assay: Activation of pig heart PDC assessed as production of NADH at 50 uM in absence of ATP
Summary of the method: (§3)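 Pig heart PDC (80 µg/ml, carrying intrinsic PDK activity) preincubated 40 min at 37 °C in Mops pH 7.20 buffer with NaF, acetyl-CoA, NADH and DTT. Kinase step 3 min at 37 °C with 55 µM ADP and 100 µM ATP, or no ATP. Stopped with ADP/pyruvate. Residual PDC activity then read as NADH formation at 340 nm, 37 °C, in Tris pH 7.8 with TPP, NAD+, pyruvate and CoA.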

Sus scrofa [17] = species on record: Sus scrofa; assay: Activation of pig heart PDC assessed as production of NADH at 50 uM in presence of ATP; summary of the method: as §3
[18] = biological target: T1, [Pyruvate dehydrogenase (acetyl-transferring)] kinase isozyme 1, mitochondrial; assay: Inhibition of PDK1 in human MCF7 cells assessed as increase in oxygen consumption rate at 5 to 20 uM after 12 hrs; assay type: cell-based; summary of the method: as §2
[19] = biological target: T1, [Pyruvate dehydrogenase (acetyl-transferring)] kinase isozyme 1, mitochondrial; assay: Inhibition of PDK1 in human MCF7 cells assessed as decrease in extracellular acidification rate after 12 hrs; assay type: cell-based; summary of the method: as §2
MCF7 [20] = assay: Cytotoxicity against human MCF7 cells assessed as growth inhibition at 40 uM after 72 hrs by MTT assay relative to control; assay type: functional, cell-based
A549 [21] = assay: Cytotoxicity against human A549 cells assessed as growth inhibition at 40 uM after 72 hrs by MTT assay relative to control; assay type: functional, cell-based
A549 [22] = assay: Cytotoxicity against human A549 cells assessed as growth inhibition at 20 uM after 72 hrs by IncuCyte Zoom live cells imaging method; assay type: functional, cell-based
[23] = biological target: T1, [Pyruvate dehydrogenase (acetyl-transferring)] kinase isozyme 1, mitochondrial; assay: Inhibition of PDK1 in human MCF7 cells assessed as decrease in proton production rate after 12 hrs; assay type: cell-based; summary of the method: as §2
[24] = biological target: T1, [Pyruvate dehydrogenase (acetyl-transferring)] kinase isozyme 1, mitochondrial; assay: Inhibition of recombinant N-terminal 6xHis-SUMO-tagged human PDK1 (29 to 436 residues) expressed in Escherichia coli BL-21 assessed as suppression of PDC phosphorylation at S293 at 50 uM after 30 mins by Western blot method
MCF7 [25] = assay: Induction of apoptosis in human MCF7 assessed as late apoptotic cells at 20 uM after 10 hrs by FITC-annexin V/propidium iodide staining-based flow cytometric analysis (reference value: 1.95%); assay type: functional
MCF7 [26] = assay: Induction of apoptosis in human MCF7 assessed as late apoptotic cells at 20 uM after 5 hrs by FITC-annexin V/propidium iodide staining-based flow cytometric analysis (reference value: 1.95%); assay type: functional
MCF7 [27] = assay: Induction of apoptosis in human MCF7 assessed as viable cells at 20 uM by FITC-annexin V/propidium iodide staining-based flow cytometric analysis; assay type: functional, cell-based; conditions: TDE = time-dependent effect
[28] = biological target: T1, [Pyruvate dehydrogenase (acetyl-transferring)] kinase isozyme 1, mitochondrial; assay: Inhibition of recombinant N-terminal 6xHis-SUMO-tagged human PDK1 (29 to 436 residues) expressed in Escherichia coli BL-21 assessed as activation of PDC at 50 uM
[29] = Cytotoxicity against human MCF10A cells assessed as growth inhibition at 20 uM after 72 hrs by MTT assay relative to control; assay type: cell-based, MCF-10A; conditions: read-out: GI
MCF7 [30] = assay: Induction of mitochondrial membrane potential depolarization in human MCF7 cells at 40 uM after 12 hrs by TMRM staining-based assay; assay type: functional, cell-based
[31] = biological target: T1, [Pyruvate dehydrogenase (acetyl-transferring)] kinase isozyme 1, mitochondrial; assay: Inhibition of PDK1 in human MCF7 cells assessed as decrease in lactate production at 5 to 20 uM after 12 hrs; assay type: cell-based
MCF7 [32] = assay: Induction of apoptosis in human MCF7 assessed as necrotic cells at 20 uM after 10 hrs by FITC-annexin V/propidium iodide staining-based flow cytometric analysis (reference value: 1.86%); assay type: functional
MCF7 [33] = assay: Cytotoxicity against human MCF7 cells assessed as growth inhibition after 72 hrs by MTT assay; assay type: functional, cell-based; conditions: MCF7, 72 h
[34] = biological target: T1, [Pyruvate dehydrogenase (acetyl-transferring)] kinase isozyme 1, mitochondrial; assay: Inhibition of PDK1 in human MCF7 cells assessed as increase in oxygen consumption rate at 40 uM after 12 hrs; assay type: cell-based
[35] = biological target: T1, [Pyruvate dehydrogenase (acetyl-transferring)] kinase isozyme 1, mitochondrial; assay: Binding affinity to recombinant N-terminal 6xHis-SUMO-tagged human PDK1 (29 to 436 residues) expressed in Escherichia coli BL-21 by isothermal titration calorimetric method
Summary of the method: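 Ligand titrated into PDK1 (10 or 20 µM) by ITC at 25 °C, 2.5 µL injections into a 300 µL cell. Protein is His-SUMO-tagged, co-expressed with GroEL/GroES in E. coli BL-21, purified by Ni-IMAC and gel filtration.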

MCF7 [36] = assay: Induction of apoptosis in human MCF7 assessed as early apoptotic cells at 20 uM after 5 hrs by FITC-annexin V/propidium iodide staining-based flow cytometric analysis (reference value: 2.38%); assay type: functional
MCF7 [37] = assay: Induction of apoptosis in human MCF7 assessed as viable cells at 20 uM after 10 hrs by FITC-annexin V/propidium iodide staining-based flow cytometric analysis (reference value: 93.8%); assay type: functional; conditions: MCF7, 10 h, read-out: Activity
MCF7 [38] = assay: Induction of apoptosis in human MCF7 assessed as necrotic cells at 20 uM after 15 hrs by FITC-annexin V/propidium iodide staining-based flow cytometric analysis (reference value: 1.86%); assay type: functional
MCF7 [39] = assay: Induction of apoptosis in human MCF7 assessed as late apoptotic cells at 20 uM after 15 hrs by FITC-annexin V/propidium iodide staining-based flow cytometric analysis (reference value: 1.95%); assay type: functional

Structure (SMILES): O=C(Nc1ccc(Cl)c(C(F)(F)F)c1)C(Cl)Cl
- Ratio (MCF7 [1]): 1.69
- inhibition [2]: Active
- growth inhibition (GI) (MCF7 [3]): Active
- IC50 (A549 [4]): 7.46 µM
- Activity (MCF7 [5]): Dose-dependent effect
- inhibition at 72 h, 10 µM [6]: 3.51%
- Activity (MCF7 [7]): 46.8%
- viability at 20 µM (MCF7 [8]): 78.2%
- Activity (MCF7 [9]): 2.88%
- Activity (MCF7 [10]): 79.7%
- inhibition [11]: Active
- Activity (MCF7 [12]): 2.65%
- Activity (MCF7 [13]): 5.41%
- viability at 20 µM (MCF7 [14]): 82.4%
- Activity (MCF7 [15]): 65%
- Activity (Sus scrofa [16]): Active
- Activity (Sus scrofa [17]): inactive
- inhibition [18]: Dose-dependent effect
- inhibition [19]: Dose-dependent effect
- growth inhibition (GI) (MCF7 [20]): Active
- growth inhibition (GI) (A549 [21]): Active
- growth inhibition (GI) (A549 [22]): Active
- inhibition [23]: Dose-dependent effect
- inhibition [24]: Active
- Activity (MCF7 [25]): 11.8%
- Activity (MCF7 [26]): 10.2%
- Activity (MCF7 [27]): tde
- inhibition [28]: Active
- inhibition at 72 h, 20 µM [29]: 10.3%
- Activity (MCF7 [30]): Active
- inhibition [31]: Active
- Activity (MCF7 [32]): 3.47%
- IC50 (MCF7 [33]): 3.12 µM
- inhibition [34]: inactive
- Kd [35]: 40.8 µM
- Activity (MCF7 [36]): 1.98%
- viability at 20 µM (MCF7 [37]): 81.9%
- Activity (MCF7 [38]): 4.96%
- Activity (MCF7 [39]): 14.2%
